# Cav3 T inh: human Cav3.2 channel inhibition, primary screen | B-score at 10 µM | Cav3.2-expressing cells, Fluo-4 calcium fluorescence FDSS; hits give low values | AID 449739 | 4% of 100,000 active;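 active means single-dose well whose peak fluorescence ratio is a statistical outlier from its plate by either plate-standardised score or position-corrected B-score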
# HIV Rev-RRE inh: inhibitors of HIV-1 Rev-RRE RNA interaction; inhibition, % at 8 µM; 0.79% of 97,000 active; AID 704; P05866; Rev peptide-RRE RNA binding, FRET;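 active means inhibition above the screen-wide mean plus 3 SD, cut at about 35% in these data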;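 further: 0% = median DMSO wells and 100% = median Neomycin B control wells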
#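 Assay system: Rev peptide and RRE RNA, both fluorescently labelled; times: 5 min preincubation and 15 min binding, 25 °C; detection: FRET, ex 480 nm, em 540 and 671 nm; read-out basis: % inhibition from 671/540 nm acceptor-to-donor ratio, scaled between controls; benchmarks: DMSO low control, neomycin B high control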
# FAK inh: inhibitors of human focal adhesion kinase | Q05397 | 0.84% of 97,000 active | biochemical FAK kinase activity assay | AID 727 | inhibition, %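 (tested at 7 µM)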; in the data active means inhibition above about 19%;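 further: 0% = DMSO and 100% = reference compound high control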
# EphB4 antag: blocks human EphB4 binding to ephrin-B2 | EphB4 LBD / TNYL-RAW-Alexa532 peptide, fluorescence polarization | inhibition, % at 7 µM | 0.15% of 97,000 active | AID 720 | P54760;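 active means inhibition above the screen-wide mean inhibition plus 3 SD, cut at about 15% in these data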;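 further: 0% = DMSO wells and 100% = excess unlabeled TNYL-RAW peptide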
# PLK1 PBD inh: Plk1 (human) PBD binding inhibition; Plk1 PBD phosphopeptide binding, fluorescence polarization; inhibition, %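 (tested at about 20 µM)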; 0.13% of 97,000 active; AID 693; in the data active means inhibition above about 34%, passing the limit was not always enough
# PLK1 inh: PLK1 (human) kinase inhibition | recombinant PLK1 kinase, TR-FRET peptide phosphorylation | inhibition, % at 10 µM | 0.53% of 97,000 active;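 active means inhibition of 50% or more in the single-concentration screen; inactive means inhibition below 50%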;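 further: 0% = DMSO max control and 100% = H-89 dihydrochloride min control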
# The depositor's hits bear a star; · = no result shown; [ ] = another dose, or the depositor's remark. A selection: hits, their analogues and other compounds. The true share with any hit is near 5.3%.
SMILES,Cav3 T inh,HIV Rev-RRE inh,FAK inh,EphB4 antag,PLK1 PBD inh,PLK1 inh
COc1ccccc1N1CCN(C(=O)c2cc(-c3ccc(C)cc3)on2)CC1,-4.2*,6,1,9,14,-3
Cc1cccc2cc(CN(Cc3ccc(F)cc3)C(=O)C(F)(F)F)c3nnnn3c12,0.42,10,0,6,-1,-10
CCOc1cccc(NC(=O)C2CC(=O)NC(=Nc3ccccc3)S2)c1 (centres undefined),-4.9*,2,0,2,7,-2
COCCNC(=O)Cn1cnc2c1c(=O)n(C)c(=O)n2C,-5.3*,10,0,0,-13,-2
Clc1ccc(/C=N/Nc2nn[nH]n2)cc1,0.43,3,-2,3,20,-11
COC(=O)c1cccc(S(=O)(=O)N2CCN(c3nc4ccccc4s3)CC2)c1,0.69,3,1,-1,-17,-2
CCN=c1sc2ccccc2n1CC(O)COc1ccccc1 (centres undefined),-4.2*,18,-1,-5,-18,-4
O=C(CN1CCN(c2cccc(C(F)(F)F)c2)CC1)Nc1cccc(C(F)(F)F)c1,-5.5*,18,-3,2,-10,1
O=C(CN1CCCC1)N1c2ccccc2Sc2ccccc21,0.52,-2,-1,-4,6,7
O=c1c2cc(Br)ccc2nc(-c2cccc(C(F)(F)F)c2)n1O,-7.9*,11,-3,9,-9,-35
COc1ccc(OC)c(NC(=O)C2CCN(Cc3cnn(-c4ccccc4)c3-n3cccc3)CC2)c1,-8.7*,2,2,-2,-21,-5
CC1(c2nnc(-c3ccc(F)cc3)o2)CC(c2ccc([N+](=O)[O-])cc2)=NO1 (centres undefined),-0.039,·,·,·,·,·
C=C1CCN([C@@H](CC(C)C)C(=O)NCCC(C)C)S(=O)(=O)c2ccccc21,-1.6,·,·,·,·,·
CC(C)(C)C1CCC2(CC1)C(C#N)=C(SCC(=O)NC1CCCCC1)NC(=O)C2C#N (centres undefined),-4.2*,1,0,4,16,-8
CC(C)(C)NC(=O)c1cccc(NC(=O)c2cccc(O)c2)c1,0.85,9,1,0,-8,1
O=c1c2ccccc2nc(-c2ccoc2)n1CCc1ccccc1,-1.7,11,3,16*,3,-12
CC12C(=O)N(Cc3ccco3)C(=O)C1C1c3ccccc3C2c2ccccc21 (centres undefined),-0.69,0,-2,-4,-7,5
O=C(CSCC(=O)N1CCN(c2ccccc2)CC1)Nc1nc(-c2ccc(Cl)s2)cs1,-5.6*,-3,-2,-1,1,-9
COc1ccc(-n2c(Cc3cccn3C)nnc2SCC(=O)Nc2cccc(OC)c2)cc1,-4.2*,-2,-6,-3,-21,-3
CN1C(C(=O)NCc2ccco2)CC2Cn3c(nc4cc(Cl)c(Cl)cc43)C21 (centres undefined),0.89,·,·,·,·,·
Cc1ccc(-c2noc(CCC(=O)N(C)c3ccccc3C)n2)cc1,-5.6*,7,0,5,-13,-7
Cc1cccc(-c2nsc(SCC(=O)NCc3ccco3)n2)c1,-3.9*,2,-7,0,-10,-2
Cc1cccc(NS(=O)(=O)c2ccc(C3CCCCC3)cc2)n1,-3.5,2,-4,-5,4,-21
CC(C)[C@@H](C(=O)N1CCN(C(=O)OC(C)(C)C)CC1)n1cc(CCO)nn1,1.2,·,·,·,·,·
O=C(Nc1nnc(-c2ccc3c(c2)CCCC3)o1)c1ccccc1,-5.6*,4,-7,-4,21,-11
SMILES,Cav3 T inh,HIV Rev-RRE inh,FAK inh,EphB4 antag,PLK1 PBD inh,PLK1 inh
O=S(=O)(Nc1ccc2c(c1)oc1ccccc12)N1CCCC1,-5.9*,11,12,0,0,-12
CC(C)OC(=O)c1c(NS(=O)(=O)c2ccccc2)sc2c1CCCC2,-8*,-1,-3,-9,16,-4
COC(=O)C1=C(C)NC(C)=C(C(=O)OC)C1C(=O)OCC(=O)N1c2ccccc2CC1C (centres undefined),1.1,1,-2,1,-22,-27
CCc1ccc(OCCNC(=O)c2ccccc2SCc2ccccc2)cc1,-6.8*,7,4,-1,-7,-11
COc1ccc(Cl)cc1NC(=O)Nc1cccc([N+](=O)[O-])c1C,0.16,3,2,0,-25,-12
CCC1Oc2ccc(C)cc2N(CC(=O)NCC2COc3ccccc3O2)C1=O (centres undefined),-5.2*,9,1,-1,-9,-10
CCOC(=O)c1c(N2C(=O)C3CC(C)=C(C)CC3C2=O)sc(C)c1C (centres undefined),-0.048,9,-2,11,-30,2
COc1ccc(Cl)cc1C(=O)NNC(=S)NC(=O)c1cc(-c2ccc(Cl)cc2)nc2ccccc12,-6.6*,4,-10,-3,3,-7
COC(=O)CSc1nc(SCc2ccccc2Cl)nc2c1CCCC2,-5*,8,-9,-11,-5,-1
CCN1C(=O)C2C(C1=O)N1C(c3cccs3)C3C(=O)N(CC)C(=O)C3N1C2c1cccs1 (centres undefined),2.3,2,-4,1,-11,-10
CC1(C(=O)NC2CCCCCCC2)CC1(Cl)Cl (centres undefined),0.06,6,2,8,-15,-12
O=C(CSc1nnc(Cn2nnc3ccccc32)o1)Nc1cccc(Cl)c1,0.32,3,-4,3,-44,-2
COc1ccc(C2C(C(C)=O)=C(C)N=c3s/c(=C/c4ccc5c(c4)OCO5)c(=O)n32)cc1 (centres undefined),·,44*,-1,-1,28,-8
N#CC1=C(SCC(=O)NC23CC4CC(CC(C4)C2)C3)NC(=O)C(C#N)C12CCCCC2 (centres undefined),-3.2*,-2,-1,5,-22,-4
CC1CCCCN1S(=O)(=O)c1ccc(NC(=O)c2cccs2)cc1 (centres undefined),-1.6,9,0,4,-19,-9
COc1cc(C(=O)NCCOc2cc(C)cc(C)c2)c(Br)c(OC)c1OC,-3.6,5,-2,4,-12,-1
CCOC(=O)C[C@H]1c2ccccc2S(=O)(=O)N1c1cccc(OC)c1,-0.6,·,·,·,·,·
COc1cc(C2C(C(=O)c3ccco3)=C(O)C(=O)N2CCc2ccccc2)ccc1O (centres undefined),0.42,·,·,·,·,·
COC(=O)C1=C(C)N(CCCC(=O)O)C(=O)NC1c1ccccc1Cl (centres undefined),1.6,·,·,·,·,·
COc1ccc(C2NC3=C(CCC3)C3(C#N)C4(N=C(N)C23C#N)OCCO4)cc1 (centres undefined),0.11,11,2,10,-9,-10
Cc1nc(C(=O)Nc2cc(F)cc(Cl)c2)sc1C1(C)CC(c2ccccc2)=NO1 (centres undefined),0.76,·,·,·,·,·
O=C(CCSc1nc(-c2ccco2)cc(C(F)(F)F)n1)N1CCCc2ccccc21,-3.6*,1,2,-3,-12,-11
Clc1ccc(C2=CC(c3ccco3)n3ncnc3N2)cc1 (centres undefined),-5.6*,122*[fluorescence artefact?],6,4,-36,-11
O=C1OCC2OC(O)C(O)C(O)C2OC(=O)c2cc(O)c(O)c(O)c2-c2c(O)c(O)c3oc(=O)c4c(c(O)c(O)c5oc(=O)c2c3c54)-c2c1cc(O)c(O)c2O (centres undefined),0.26,·,·,·,·,·
CCCOC(=O)CSc1nnc(-c2cc(OC)c(OC)c(OC)c2)o1,-0.095,0,1,1,-1,-11
COC(=O)c1cc2c(=O)n3ccccc3nc2n(Cc2cccnc2)c1=N,0.86,11,7,0,2,-4
COc1ccc(NC(=S)NC(NC(=O)c2ccccc2Cl)C(Cl)(Cl)Cl)c([N+](=O)[O-])c1 (centres undefined),-3.6,4,5,4,-8,-2
CCOC(=O)Cc1csc(SCC(=O)Nc2cccc(C#N)c2)n1,0.025,1,-1,-4,2,-7

# Screening data as filed in PubChem.
